Experimental data published in ChEMBL document CHEMBL4390639, “Design, Synthesis, and Biological Evaluation of Novel Allosteric Protein Disulfide Isomerase Inhibitors” (J Med Chem, 2019).
Each block holds one molecule with its values, some of them ahead of it. Calls of active or inactive are those of the source. The calls are words filed in the database; no cut-off is given here.

Tests used:
[1] = tested on: Protein disulfide-isomerase (Homo sapiens), P07237 [H256A]; assay: Binding affinity to recombinant human N-terminal His-tagged PDI H256A mutant expressed in Escherichia coli BL21 (DE3) pLysS assessed as change in melting temperature at 100 uM by ROX dye based thermal shift assay
Procedure, shortened: (§1)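 Purified wild-type, C53S/C397S or H256A PDI at 0.5 mg/mL in 50 mM Tris, pH 7.0, with or without 100 μM compound, was mixed with ROX dye in a 20 µL well. DMSO (5% in buffer) was the control. Samples were heated 25–99 °C at 1 °C/min, and the Boltzmann melting temperature shift versus DMSO was reported. Mean ± SD of three experiments.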

[2] = target: Eukaryotic translation initiation factor 2 subunit 1 (Homo sapiens) (UniProt P05198); assay: Induction of EIF2alpha phosphorylation in human A172 cells at 10 ug/ml measured after 2 hrs by Western blot analysis; type: cell-based
[3] = target: Eukaryotic translation initiation factor 2 subunit 1 (Homo sapiens) (UniProt P05198); assay: Induction of EIF2alpha phosphorylation in human U87MG cells at 10 ug/ml measured after 2 hrs by Western blot analysis; type: cell-based
Procedure, shortened: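 U87MG cells (0.5 x 10^6 per well) exposed to tunicamycin at 10 µg/mL for 2 h. Cells lysed by sonication in Tris/NaCl/Triton X-100/SDS buffer, pH 7.4, and cleared at 13,500×g, 4 °C. Protein was measured by BCA, and 30 µg was run on 10% acrylamide gels and transferred to PVDF. Antibody signal was read by fluorescence imaging.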

[4] = target: T1, Protein disulfide-isomerase (Homo sapiens, UniProt P07237); assay: Binding affinity to recombinant human N-terminal His-tagged PDI expressed in Escherichia coli BL21 (DE3) pLysS assessed as change in melting temperature at 100 uM by ROX dye based thermal shift assay; procedure, shortened: as §1
Target sequence in this assay (P07237 18-508 limits assumed): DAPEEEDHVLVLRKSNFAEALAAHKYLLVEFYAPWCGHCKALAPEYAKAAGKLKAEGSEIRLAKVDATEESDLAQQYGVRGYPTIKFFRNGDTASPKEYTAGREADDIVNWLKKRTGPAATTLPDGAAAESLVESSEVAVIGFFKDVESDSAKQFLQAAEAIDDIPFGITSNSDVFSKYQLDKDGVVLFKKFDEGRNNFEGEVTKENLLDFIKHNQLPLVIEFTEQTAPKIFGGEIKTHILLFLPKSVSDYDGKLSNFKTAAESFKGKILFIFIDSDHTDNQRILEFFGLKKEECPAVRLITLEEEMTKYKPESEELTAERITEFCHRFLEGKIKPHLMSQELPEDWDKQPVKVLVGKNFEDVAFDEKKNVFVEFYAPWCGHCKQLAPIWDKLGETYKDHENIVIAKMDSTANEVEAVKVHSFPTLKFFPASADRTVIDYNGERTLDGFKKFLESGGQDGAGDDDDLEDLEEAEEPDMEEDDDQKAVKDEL

[5] = target: Eukaryotic translation initiation factor 2 subunit 1 (Homo sapiens) (UniProt P05198); assay: Induction of EIF2alpha phosphorylation in human U87MG cells at 1 uM measured after 2 hrs by Western blot analysis; type: cell-based
Procedure, shortened: (§2)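 eIF2α phosphorylation in U87MG cells after 2 h with 1 µM PACMA31 or 20 µM analogues; tunicamycin 10 µg/mL as comparator. Lysates (Tris/NaCl/Triton/SDS, sonicated) quantified by BCA; 30 µg protein separated on 10% gels, blotted to PVDF, probed for phospho-eIF2α, detected by fluorescence.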

U-87 MG [6] = assay: Down regulation of MMP9 expression in human U87MG cells at 0.25 uM measured after 24 hrs by Western blot analysis; type: functional, cell-based; details: U-87MG ATCC
U-87 MG [7] = assay: Induction of endoplasmic reticulum stress in human U87MG cells assessed as increase in GRP78 expression at 1 uM measured after 24 hrs by Western blot analysis; type: functional, cell-based; details: U-87MG ATCC
Procedure, shortened: (§3)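 ER-stress immunoblot: 0.5 x 10^6 U87MG cells/well treated for 24 h with 20 µM analogues, 1 µM PACMA31 or DMSO; tunicamycin 10 µg/mL for 2 or 24 h as positive control. Lysis in Tris/NaCl/Triton/SDS buffer with sonication; 30 µg protein on 10% gels, transferred to PVDF, GRP78 probed, fluorescence imaging.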

[8] = target: T1, Protein disulfide-isomerase; assay: Inhibition of recombinant human N-terminal His-tagged PDI expressed in Escherichia coli BL21 (DE3) pLysS assessed as reduction in enzyme-mediated bovine insulin aggregation
Target sequence in this assay (P07237 whole entry): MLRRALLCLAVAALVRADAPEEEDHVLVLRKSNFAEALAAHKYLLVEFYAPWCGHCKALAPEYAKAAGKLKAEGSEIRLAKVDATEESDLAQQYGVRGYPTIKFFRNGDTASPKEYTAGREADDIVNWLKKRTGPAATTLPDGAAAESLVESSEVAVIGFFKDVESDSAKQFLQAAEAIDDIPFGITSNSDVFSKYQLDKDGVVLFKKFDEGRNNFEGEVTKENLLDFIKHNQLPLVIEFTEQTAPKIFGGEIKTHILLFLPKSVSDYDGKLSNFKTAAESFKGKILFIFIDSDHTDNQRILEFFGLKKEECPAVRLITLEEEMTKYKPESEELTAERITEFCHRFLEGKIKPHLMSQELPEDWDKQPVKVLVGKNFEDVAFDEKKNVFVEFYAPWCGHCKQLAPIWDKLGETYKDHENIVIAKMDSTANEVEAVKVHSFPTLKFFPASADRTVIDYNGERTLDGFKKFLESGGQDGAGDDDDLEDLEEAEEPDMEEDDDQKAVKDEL

A 172 [9] = assay: Induction of endoplasmic reticulum stress in human A172 cells assessed as increase in GRP78 expression at 1 uM measured after 24 hrs by Western blot analysis; type: functional, cell-based
[10] = target: T1, Protein disulfide-isomerase; assay: Inhibition of recombinant human N-terminal His-tagged PDI expressed in Escherichia coli BL21 (DE3) pLysS at 100 uM measured after 1 hr by ANS dye based fluorescence spectra analysis
Procedure, shortened: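 ANS spectral scan: PDI incubated with 100 μM compounds or matching DMSO in TBS for 1 h at 37 °C. ANS then added and incubated 20 min at 25 °C in the dark. Fluorescence spectrum recorded with excitation 370 nm, emission 400–700 nm.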
Target sequence in this assay (P07237 18-508 limits assumed): as the sequence (P07237 18-508 limits assumed) above

[11] = target: T1, Protein disulfide-isomerase; assay: Inhibition of recombinant human N-terminal His-tagged PDI expressed in Escherichia coli BL21 (DE3) pLysS assessed as reduction in enzyme-mediated bovine insulin aggregation at 40 uM measured after 1 hr in presence of 5 mM NAC
Procedure, shortened: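 Compounds pretreated with NAC for 30 min at 37 °C, then added to the insulin reductase assay at final 40 μM compound with 0, 1, 2 or 5 mM NAC. The assay uses 0.4 μM PDI preincubated 1 h at 37 °C, then DTT and bovine insulin, read at 620 nm, with % activity at 80 min.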
Target sequence in this assay (P07237 18-508 limits assumed): as above

U-87 MG [12] = assay: Inhibition of colony formation in human U87MG cells […] by crystal violet staining based assay; type: functional, cell-based; details: U-87MG ATCC
Procedure, shortened: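 Clonogenicity: U87MG cells seeded at 200 cells/well, left overnight, treated 24 h, then medium replaced and cells grown ten days. Stained 30 min with crystal violet, washed, imaged; normalized well intensity from three independent experiments.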

A 172 [13] = assay: Antimigratory activity against human A172 cells assessed as reduction in cell migration towards wound area measured after 24 hrs by Giemsa staining based microscopic analysis; type: functional
Procedure, shortened: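 A172 cells plated at 50,000 cells/well, incubated overnight at 37 °C, 5% CO2, then held 24 h in serum-free DMEM. A scratch was made, compounds were added, and cells grew 24 h until DMSO-control wells closed. Cells were Giemsa-stained and imaged at 10X.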

[14] = target: Eukaryotic translation initiation factor 2 subunit 1 (Homo sapiens) (UniProt P05198); assay: Induction of EIF2alpha phosphorylation in human A172 cells at 1 uM measured after 2 hrs by Western blot analysis; type: cell-based
U-87 MG [15] = assay: Down regulation of cleaved MMP2 expression in human U87MG cells at 0.25 uM measured after 24 hrs by Western blot analysis; type: functional, cell-based; details: U-87MG ATCC
D54 cell line = assay: Inhibition of colony formation in 1 to 6 Gy-irradiated human D54 cells at 0.05 uM measured after 10 to 12 days by crystal violet staining based assay; type: functional, cell-based
Procedure, shortened: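 D54 cells irradiated at 0, 1, 2, 4 or 6 Gy and plated immediately at 200–1000 cells/well according to dose. Treated with DMSO, 0.05 μM PACMA31 or 1 μM compounds, grown 10–12 days, then colonies stained with 0.1% crystal violet.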

[16] = target: 72 kDa type IV collagenase (Homo sapiens) (UniProt P08253); assay: Inhibition of MMP2 activity in human U87MG cells at 0.25 uM […] by gelatin zymographic method; type: cell-based
A 172 [17] = assay: Antimigratory activity against human A172 cells at 30 uM measured after 4 hrs by Giemsa staining based transwell migration assay; type: functional, cell-based
Procedure, shortened: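 A172 cells (1 x 10^5) were treated with compound and seeded into inserts with 8.0 μm PET membrane in serum-free medium. DMEM with 10% FBS was in the lower well; wells without FBS served as control. After 4 h, migrated cells were Giemsa-stained and imaged at 10X, 5 fields per well.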

A 172 [18] = assay: Induction of morphological changes in human A172 cells at 40 uM measured after 48 hrs by Giemsa-staining based microscopic analysis; type: functional, cell-based
U-87 MG [19] = assay: Effect on PDI expression in human U87MG cells at 20 uM measured after 24 hrs by Western blot analysis; type: functional, cell-based; details: U-87MG ATCC
HFF-1 = assay: Cytotoxicity against HFF1 cells assessed as inhibition of cell growth measured after 72 hrs by MTT assay; type: cell-based; details: Homo sapiens, HFF-1, 72 h
Procedure, shortened: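 Cells grown as monolayers at 37 °C, 5% CO2, seeded and left overnight, then exposed to drug or vehicle for 72 h. MTT (20 μL of 3 mg/mL) added for 4 h, supernatant removed, formazan dissolved in DMSO, absorbance read at 570 nm. IC50 from nonlinear regression of log concentration–response curves; at least three independent experiments.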

[20] = target: Eukaryotic translation initiation factor 2 subunit 1 (Homo sapiens) (UniProt P05198); assay: Induction of EIF2alpha phosphorylation in human U87MG cells at 20 uM measured after 2 hrs by Western blot analysis; type: cell-based; procedure, shortened: as §2
A 172 [21] = assay: Induction of endoplasmic reticulum stress in human A172 cells assessed as increase in GRP78 expression at 20 uM measured after 24 hrs by Western blot analysis; type: functional, cell-based
U-87 MG [22] = assay: Effect on MMP2 expression in human U87MG cells at 10 uM measured after 24 hrs by Western blot analysis; type: functional, cell-based; details: U-87MG ATCC
[23] = tested on: Protein disulfide-isomerase (Homo sapiens), P07237 [H256A]; assay: Inhibition of recombinant human N-terminal His-tagged PDI H256A mutant expressed in Escherichia coli BL21 (DE3) pLysS at 10 uM assessed as reduction in enzyme-mediated bovine insulin aggregation
Procedure, shortened: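 Insulin reductase assay against H256A PDI: 0.4 μM enzyme preincubated with compounds at 10 μM for 1 h at 37 °C in 100 mM sodium phosphate, 2 mM EDTA, 8 μM DTT, pH 7.0. Then 500 μM DTT and 130 μM bovine insulin added; aggregation read at 620 nm at room temperature. Activity % from OD change at 0 and 80 min, relative to PDI and DTT-only controls; three experiments.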

U-87 MG [24] = assay: Cytotoxicity against human U87MG cells assessed as inhibition of cell proliferation at <IC50 treated for 24 hrs and measured after 10 days by colony formation assay relative to control
[25] = target: Eukaryotic translation initiation factor 2 subunit 1 (Homo sapiens) (UniProt P05198); assay: Induction of EIF2alpha phosphorylation in human A172 cells at 20 uM measured after 2 hrs by Western blot analysis; type: cell-based
A 172 [26] = assay: Effect on PDI expression in human A172 cells at 20 uM measured after 24 hrs by Western blot analysis; type: functional, cell-based
U-87 MG [27] = assay: Cytotoxicity against human U87MG cells assessed as inhibition of cell growth measured after 72 hrs by MTT assay; type: functional, cell-based, U-87MG ATCC; details: Homo sapiens, U-87 MG, 72 h; read-out: IC50
Procedure, shortened: (§4)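 A172 and NU04 cells were seeded at 4000 cells/well and U87MG at 5000 cells/well, incubated overnight at 37 °C, 5% CO2, then exposed to compound or vehicle for 72 h. MTT (3 mg/mL) was added for 4 h, formazan was dissolved in DMSO, and absorbance was read at 570 nm. IC50 came from nonlinear regression; mean ± SD of at least three experiments.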

A 172 [28] = assay: Cytotoxicity against human A172 cells assessed as inhibition of cell growth measured after 72 hrs by MTT assay; type: functional, cell-based; details: Homo sapiens, A 172, 72 h; read-out: IC50; procedure, shortened: as §4
[29] = Therapeutic ratio of IC50 for HFF1 cells to IC50 for human NU04 cells
Procedure, shortened: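 Ratio of two growth-inhibition IC50s, HFF-1 normal human fibroblasts over NU04 glioma cells. Cells were grown as monolayers at 37 °C in 5% CO2, with NU04 seeded at 4000 cells/well. After overnight attachment, cells were exposed to compound or vehicle for 72 h. MTT (3 mg/mL) was added for 4 h, and formazan dissolved in DMSO was read at 570 nm. IC50s came from nonlinear regression of log concentration-response curves, with at least three independent experiments.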

[30] = Cytotoxicity against human NU04 cells assessed as inhibition of cell growth measured after 72 hrs by MTT assay; type: functional, cell-based; details: Homo sapiens, 72 h; read-out: IC50; procedure, shortened: as §4
U-87 MG [31] = assay: Induction of endoplasmic reticulum stress in human U87MG cells assessed as increase in GRP78 expression at 20 uM measured after 24 hrs by Western blot analysis; type: functional, cell-based; details: U-87MG ATCC; procedure, shortened: as §3
[32] = target: Focal adhesion kinase 1 (Homo sapiens) (UniProt Q05397); assay: Effect on FAK phosphorylation in human U87MG cells at 10 uM measured after 24 hrs by Western blot analysis; type: cell-based
Focal adhesion kinase 1 (Homo sapiens), sequence (Q05397 2-1052 limits assumed): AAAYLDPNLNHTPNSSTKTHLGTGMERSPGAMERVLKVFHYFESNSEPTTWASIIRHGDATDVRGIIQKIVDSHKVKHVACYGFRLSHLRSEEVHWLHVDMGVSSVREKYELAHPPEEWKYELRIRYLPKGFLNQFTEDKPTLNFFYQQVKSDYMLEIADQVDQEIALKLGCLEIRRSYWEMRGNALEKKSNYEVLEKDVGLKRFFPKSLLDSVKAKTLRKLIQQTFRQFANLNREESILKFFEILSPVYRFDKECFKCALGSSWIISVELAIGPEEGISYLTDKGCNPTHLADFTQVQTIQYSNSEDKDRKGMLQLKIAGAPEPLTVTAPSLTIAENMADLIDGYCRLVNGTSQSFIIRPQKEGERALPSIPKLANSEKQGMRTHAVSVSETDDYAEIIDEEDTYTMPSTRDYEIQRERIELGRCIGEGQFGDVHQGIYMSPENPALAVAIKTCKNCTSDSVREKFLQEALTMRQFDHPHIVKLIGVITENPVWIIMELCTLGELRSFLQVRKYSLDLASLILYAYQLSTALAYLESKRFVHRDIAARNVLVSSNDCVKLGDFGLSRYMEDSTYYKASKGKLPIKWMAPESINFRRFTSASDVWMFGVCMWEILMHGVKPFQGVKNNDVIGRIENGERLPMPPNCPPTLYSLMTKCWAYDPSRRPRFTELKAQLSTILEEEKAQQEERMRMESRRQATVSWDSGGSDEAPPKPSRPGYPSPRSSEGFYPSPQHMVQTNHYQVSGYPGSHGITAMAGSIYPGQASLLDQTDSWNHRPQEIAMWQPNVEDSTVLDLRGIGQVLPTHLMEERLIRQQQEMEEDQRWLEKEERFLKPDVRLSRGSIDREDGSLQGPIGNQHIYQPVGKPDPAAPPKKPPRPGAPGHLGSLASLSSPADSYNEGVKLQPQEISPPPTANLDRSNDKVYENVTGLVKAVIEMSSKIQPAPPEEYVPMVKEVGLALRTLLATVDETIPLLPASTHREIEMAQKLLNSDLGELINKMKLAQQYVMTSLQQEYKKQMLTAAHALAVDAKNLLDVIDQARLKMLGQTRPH

Eukaryotic translation initiation factor 2 subunit 1 (Homo sapiens), sequence (P05198 whole entry): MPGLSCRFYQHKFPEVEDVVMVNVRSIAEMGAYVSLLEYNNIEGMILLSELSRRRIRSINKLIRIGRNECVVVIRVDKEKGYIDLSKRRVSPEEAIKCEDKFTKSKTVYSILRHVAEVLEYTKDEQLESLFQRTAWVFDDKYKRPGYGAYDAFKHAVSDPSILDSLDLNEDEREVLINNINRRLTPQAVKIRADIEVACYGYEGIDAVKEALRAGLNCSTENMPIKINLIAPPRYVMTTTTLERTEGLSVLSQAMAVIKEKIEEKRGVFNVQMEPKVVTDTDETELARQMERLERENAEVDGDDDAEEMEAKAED
Protein disulfide-isomerase (Homo sapiens), P07237 [H256A], sequence (P07237 whole entry H256A): as the sequence (P07237 whole entry) above, with H256A counted along it
72 kDa type IV collagenase (Homo sapiens), sequence (P08253 110-660 limits assumed): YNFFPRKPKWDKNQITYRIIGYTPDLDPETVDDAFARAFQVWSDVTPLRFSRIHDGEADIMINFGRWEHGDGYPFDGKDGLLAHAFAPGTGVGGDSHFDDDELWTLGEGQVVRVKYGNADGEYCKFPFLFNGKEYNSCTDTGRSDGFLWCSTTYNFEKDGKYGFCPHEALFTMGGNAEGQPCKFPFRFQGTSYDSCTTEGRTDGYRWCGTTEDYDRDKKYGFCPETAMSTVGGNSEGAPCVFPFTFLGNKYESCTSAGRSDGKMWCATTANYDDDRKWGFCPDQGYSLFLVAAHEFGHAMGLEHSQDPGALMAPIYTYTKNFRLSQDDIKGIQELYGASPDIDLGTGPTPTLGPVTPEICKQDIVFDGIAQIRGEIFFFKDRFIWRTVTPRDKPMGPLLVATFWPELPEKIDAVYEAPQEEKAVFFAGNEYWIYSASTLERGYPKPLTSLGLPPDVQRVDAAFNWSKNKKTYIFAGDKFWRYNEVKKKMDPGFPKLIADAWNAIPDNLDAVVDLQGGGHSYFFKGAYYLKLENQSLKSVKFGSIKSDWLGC

ΔTm [4]: -0.24 °C
IC50 [8]: > 500 µM
inhibition [10]: inactive
Structure (SMILES): COc1ccc(C(=O)/C=C/c2cccc(C#N)c2)cc1
Activity (A 172 [18]): inactive

ΔTm [4]: 0.34 °C
Activity [20]: Active
inhibition [23]: inactive
Activity [25]: Active
IC50 [8]: 0.21 µM
Activity [32]: inactive
Structure (SMILES): O=C(/C=C/c1ccc(-c2ccncc2)cc1)c1cccc(O)c1
Activity (U-87 MG [19]): inactive
IC50 (HFF-1): 31.8 µM
Activity (A 172 [21]): Active
Activity (U-87 MG [22]): inactive
inhibition (INH) (U-87 MG [24]): >50%
Activity (A 172 [26]): inactive
IC50 (U-87 MG [27]): 24.9 µM
inhibition (U-87 MG [12]): Dose-dependent effect
IC50 (A 172 [28]): 11.3 µM
Ratio IC50 [29]: 8.39
IC50 [30]: 3.8 µM
Activity (U-87 MG [31]): Active

Further lines, the molecule ahead of its results:

Structure (SMILES): C[C@]12CC[C@@H]3c4ccc(O)cc4CC[C@H]3[C@@H]1CC[C@@H]2O
Activity [1]: inactive

Structure (SMILES): CCCCCCCCCCCCC/C=C/C(=O)N[C@H]1[C@H](O[C@H]2O[C@H](CO)[C@@H](O)[C@H](O)[C@H]2NC(C)=O)O[C@H](C[C@@H](O)[C@H]2O[C@@H](n3ccc(=O)[nH]c3=O)[C@H](O)[C@@H]2O)[C@H](O)[C@@H]1O
Activity [2]: Active
Activity [3]: Active

Structure (SMILES): C#CC(=O)N(c1ccc(OC)cc1OC)C(C(=O)NCC(=O)OCC)c1cccs1 (stereo not given)
ΔTm [4]: 0.03 °C
Activity [5]: inactive
Activity (U-87 MG [6]): Active
Activity (U-87 MG [7]): Active
IC50 [8]: 10.8 µM
Activity (A 172 [9]): Active
inhibition [10]: inactive
inhibition [11]: inactive
inhibition (U-87 MG [12]): Dose-dependent effect
Activity (A 172 [13]): Dose-dependent effect
Activity [14]: inactive
Activity (U-87 MG [15]): Active
inhibition (D54 cell line): inactive
inhibition [16]: Active
Activity (A 172 [17]): Active
